Key:
Influenza B virus [1] = test: Antiviral activity against Influenza B virus B/Ned/537/05 infected in MDCK cells assessed as reduction in virus-induced cytopathic effect after 3 days by microscopic method; format: functional, organism-based; conditions: B/Ned/537/05, MDCK, 72 h
In short: (§1)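 Semi-confluent MDCK cells were infected at an MOI of 0.0004 PFU/cell in Ultra-MDCK infection medium with 2 μg/mL TPCK-trypsin, together with compounds. After 3 days at 35 °C, CPE was scored by microscopy and confirmed by MTS formazan viability. Values are means of two to five independent tests.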

Influenza A virus [2] = test: Antiviral activity against Influenza A virus A/PR/8/34(H1N1) infected in MDCK cells after 3 days by MTS assay; format: functional, organism-based, A/Puerto Rico/8/1934(H1N1); conditions: Influenza A virus, A/Puerto Rico/8/1934(H1N1), MDCK, 72 h
In short: as §1, with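 “viability. EC50 is the concentration giving 50% inhibition of virus-induced CPE.” for “viability.”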

Influenza B virus [3] = test: Antiviral activity against Influenza B virus B/Ned/537/05 infected in MDCK cells after 3 days by MTS assay; format: functional, organism-based; conditions: B/Ned/537/05, MDCK, 72 h; in short: as §1
MDCK = test: Cytotoxicity against MDCK cells assessed as reduction in cell viability after 3 days by MTS assay; format: cell-based, Canis lupus familiaris; conditions: dog, mdck, 72 h
Influenza A virus [4] = test: Antiviral activity against Influenza A virus A/Virginia/ATCC3/2009(H1N1pdm) infected in MDCK cells after 3 days by MTS assay; format: functional, organism-based, Influenza A virus (A/Virginia/03/2009(H1N1)); conditions: 72 h
In short: as §1, with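 “viability. EC50 is the concentration giving 50% inhibition of virus-induced CPE.” for “viability.”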

Influenza A virus [5] = test: Antiviral activity against Influenza A virus A/PR/8/34(H1N1) infected in MDCK cells assessed as reduction in virus-induced cytopathic effect after 3 days by microscopic method; format: functional, organism-based, A/Puerto Rico/8/1934(H1N1); conditions: Influenza A virus, A/Puerto Rico/8/1934(H1N1), MDCK, 72 h
In short: as §1, with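 “viability. EC50 is the concentration giving 50% inhibition of virus-induced CPE.” for “viability.”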

H3N2 subtype [6] = test: Antiviral activity against Influenza A virus A/HK/7/87(H3N2) infected in MDCK cells after 3 days by MTS assay; format: functional, organism-based; conditions: A/Hong Kong/7/1987(H3N2), 72 h
In short: as §1, with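 “viability. EC50 is the concentration giving 50% inhibition of virus-induced CPE.” for “viability.”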

[7] = Cytotoxicity against MDCK cells assessed as alteration in cell morphology after 3 days by microscopic method; format: cell-based, Canis lupus familiaris; conditions: dog
In short: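 Mock-infected MDCK cells were treated with compounds in parallel with the antiviral assay, 3 days at 35 °C. MCC is the concentration causing minimal change in cell morphology by microscopy. CC50 is the 50% cytotoxic concentration by MTS formazan viability assay.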

H3N2 subtype [8] = test: Antiviral activity against Influenza A virus A/HK/7/87(H3N2) infected in MDCK cells assessed as reduction in virus-induced cytopathic effect after 3 days by microscopic method; format: functional, organism-based; conditions: A/Hong Kong/7/1987(H3N2), 72 h
In short: as §1, with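 “viability. EC50 is the concentration giving 50% inhibition of virus-induced CPE.” for “viability.”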

Influenza A virus [9] = test: Antiviral activity against Influenza A virus A/Virginia/ATCC3/2009(H1N1pdm) infected in MDCK cells assessed as reduction in virus-induced cytopathic effect after 3 days by microscopic method; format: functional, organism-based, Influenza A virus (A/Virginia/03/2009(H1N1)); conditions: 72 h
In short: as §1, with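 “viability. EC50 is the concentration giving 50% inhibition of virus-induced CPE.” for “viability.”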

Influenza B virus [10] = test: Antiviral activity against Influenza B virus B/HK/05/72 infected in MDCK cells after 3 days by MTS assay; format: functional, organism-based; conditions: B/Hong Kong/05/1972, MDCK, 72 h
In short: as §1, with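 “viability. EC50 is the concentration giving 50% inhibition of virus-induced CPE.” for “viability.”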

Influenza B virus [11] = test: Antiviral activity against Influenza B virus B/HK/05/72 infected in MDCK cells assessed as reduction in virus-induced cytopathic effect after 3 days by microscopic method; format: functional, organism-based; conditions: B/Hong Kong/05/1972, MDCK, 72 h
In short: as §1, with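 “viability. EC50 is the concentration giving 50% inhibition of virus-induced CPE.” for “viability.”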

Row | Compound | EC50 (Influenza B virus [1]) | EC50 (Influenza A virus [2]) | EC50 (Influenza B virus [3]) | CC50 (MDCK) | EC50 (Influenza A virus [4]) | EC50 (Influenza A virus [5]) | EC50 (H3N2 subtype [6]) | MCC at 72 h [7] | EC50 (H3N2 subtype [8]) | EC50 (Influenza A virus [9]) | EC50 (Influenza B virus [10]) | EC50 (Influenza B virus [11])
1 | CCCCCCCCCCCCSC1=C(SCCCCCCCCCCCC)C(=O)N([C@H]2C(=O)N[C@@H]3Cc4ccc(c(Cl)c4)Oc4cc5cc(c4O)Oc4ccc(cc4Cl)[C@@H](O[C@@H]4O[C@H](CO)[C@@H](O)[C@H](O)[C@H]4NC(C)=O)[C@H]4NC(=O)[C@H](NC(O)[C@@H]5NC(=O)[C@@H](NC3=O)c3cc(O)cc(c3)Oc3cc2ccc3O)c2ccc(O)c(c2)-c2c(O)cc(O)cc2[C@H](C(=O)O)NC4=O)C1=O (stereo not given in full) | > 100 µM | > 100 µM | > 100 µM | ≤ 1.1 µM | > 100 µM | > 100 µM | > 100 µM | ≤ 4 µM | > 100 µM | > 100 µM |  | 
2 | NC12CC3CC(CC(C3)C1)C2 [AMANTADINE] | > 500 µM | > 500 µM | > 500 µM | > 500 µM |  | > 500 µM | 1.9 µM | > 500 µM | 11 µM |  |  | 
3 | CCCCCCCCCCCCSC1=C(SCCCCCCCCCCCC)C(=O)N(CCOCCOCCOCCOCc2cn(C3C(=O)N[C@@H]4Cc5ccc(c(Cl)c5)Oc5cc6cc(c5O)Oc5ccc(cc5Cl)[C@@H](O[C@@H]5O[C@H](CO)[C@@H](O)[C@H](O)[C@H]5NC(C)=O)[C@H]5NC(=O)[C@H](NC(O)[C@@H]6NC(=O)[C@@H](NC4=O)c4cc(O)cc(c4)Oc4cc3ccc4O)c3ccc(O)c(c3)-c3c(O)cc(O)cc3[C@H](C(=O)O)NC5=O)nn2)C1=O (stereo not given in full) | > 100 µM | 13 µM | > 100 µM | 79 µM | 2.8 µM | > 100 µM | 2.4 µM | 20 µM | > 100 µM | > 100 µM |  | 
4 | CCCCCCCCSC1=C(SCCCCCCCC)C(=O)N(CCOCCOCCOCCOCc2cn(C3C(=O)N[C@@H]4Cc5ccc(c(Cl)c5)Oc5cc6cc(c5O)Oc5ccc(cc5Cl)[C@@H](O[C@@H]5O[C@H](CO)[C@@H](O)[C@H](O)[C@H]5NC(C)=O)[C@H]5NC(=O)[C@H](NC(O)[C@@H]6NC(=O)[C@@H](NC4=O)c4cc(O)cc(c4)Oc4cc3ccc4O)c3ccc(O)c(c3)-c3c(O)cc(O)cc3[C@H](C(=O)O)NC5=O)nn2)C1=O (stereo not given in full) |  | 2 µM |  | 19 µM | ≤ 0.8 µM | 1.3 µM | ≤ 0.8 µM | ≥ 4 µM | 0.92 µM | ≤ 1.4 µM | > 20 µM | > 20 µM
5 | CC(N)C12CC3CC(CC(C3)C1)C2 (stereo not given) [RIMANTADINE] | > 500 µM | > 500 µM | > 500 µM | > 500 µM |  | > 500 µM |  | > 500 µM | 0.2 µM |  |  | 
6 | CC(=O)N[C@H]1[C@H](O[C@@H]2c3ccc(c(Cl)c3)Oc3cc4cc(c3O)Oc3ccc(cc3Cl)C[C@H]3NC(=O)C(n5cc(CN6C(=O)C(SC[C@H]7O[C@@H]8OC(C)(C)O[C@@H]8[C@H]8OC(C)(C)O[C@H]87)=C(SC[C@H]7O[C@@H]8OC(C)(C)O[C@@H]8[C@H]8OC(C)(C)O[C@H]87)C6=O)nn5)c5ccc(O)c(c5)Oc5cc(O)cc(c5)[C@H](NC3=O)C(=O)N[C@H]4C(O)N[C@H]3C(=O)N[C@H]2C(=O)N[C@@H](C(=O)O)c2cc(O)cc(O)c2-c2cc3ccc2O)O[C@H](CO)[C@@H](O)[C@@H]1O (stereo not given in full) |  | > 100 µM |  | 18 µM | > 100 µM | > 100 µM | > 100 µM | 20 µM | > 100 µM | > 100 µM | > 100 µM | > 100 µM
7 | CCCSC1=C(SCCC)C(=O)N([C@H]2C(=O)N[C@@H]3Cc4ccc(c(Cl)c4)Oc4cc5cc(c4O)Oc4ccc(cc4Cl)[C@@H](O[C@@H]4O[C@H](CO)[C@@H](O)[C@H](O)[C@H]4NC(C)=O)[C@H]4NC(=O)[C@H](NC(O)[C@@H]5NC(=O)[C@@H](NC3=O)c3cc(O)cc(c3)Oc3cc2ccc3O)c2ccc(O)c(c2)-c2c(O)cc(O)cc2[C@H](C(=O)O)NC4=O)C1=O (stereo not given in full) | > 100 µM | > 100 µM | 7.2 µM | 18 µM | 2 µM | > 100 µM | > 100 µM | 20 µM | > 100 µM | 1.8 µM |  | 

Reference: ChEMBL document CHEMBL4270630
